Measurements: ChEMBL document CHEMBL1149742, “Displacement activity of bisbenzylisoquinoline alkaloids at striatal 3H-SCH 23390 and 3H-raclopride binding sites” (J Nat Prod, 1992)

What was measured:
[1] = target: D(1A) dopamine receptor (Rattus norvegicus, UniProt P18901); experiment: Displacement of [3H]SCH23390 from dopamine D1 receptor in Wistar rat striatal membrane by liquid scintillation counting; type: cell membranes, Striatum
Method in brief: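 Striata from male Wistar rats (200–250 g) homogenized in 50 mM Tris-HCl pH 7.4, centrifuged twice at 20,000 g, resuspended in Tris-Mg buffer (5 mM MgSO4, 0.5 mM EDTA, 0.02% ascorbic acid). 100 µg protein incubated 1 h at 25° with 0.25 nM [3H]SCH 23390 (final), compounds at 6 or 11 concentrations 10^-9–10^-4 M. Nonspecific binding with 30 µM SK&F 38393. GF/B filtration. IC50 with 95% confidence limits by Litchfield–Wilcoxon, 4–8 determinations per concentration.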

[2] = species on record: Rattus norvegicus; experiment: Selectivity ratio of IC50 for dopamine D1 receptor in Wistar rat striatal membrane to IC50 for dopamine D2 receptor in Wistar rat striatal membrane; type: cell membranes
[3] = target: D(2) dopamine receptor (Rattus norvegicus, UniProt P61169); experiment: Displacement of [3H]raclopride from dopamine D2 receptor in Wistar rat striatal membrane by liquid scintillation counting; type: cell membranes, Striatum
D(2) dopamine receptor, sequence (P61169 whole entry): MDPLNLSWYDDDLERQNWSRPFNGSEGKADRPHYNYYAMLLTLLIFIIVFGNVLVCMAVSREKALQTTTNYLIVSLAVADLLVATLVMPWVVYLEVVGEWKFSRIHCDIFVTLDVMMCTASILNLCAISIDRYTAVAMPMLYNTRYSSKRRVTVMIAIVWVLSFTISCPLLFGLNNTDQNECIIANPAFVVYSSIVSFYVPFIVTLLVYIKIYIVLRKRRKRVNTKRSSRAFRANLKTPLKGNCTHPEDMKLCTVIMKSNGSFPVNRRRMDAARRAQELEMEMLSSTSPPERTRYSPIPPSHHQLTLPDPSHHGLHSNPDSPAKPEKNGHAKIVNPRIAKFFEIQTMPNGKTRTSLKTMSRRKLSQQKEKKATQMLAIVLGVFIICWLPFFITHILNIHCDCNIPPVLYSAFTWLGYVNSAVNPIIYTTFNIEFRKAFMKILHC
Method in brief: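 Male Wistar rat (200–250 g) striatal membranes, centrifuged four times at 20,000 g, resuspended in Tris-ions buffer (120 mM NaCl, 5 mM KCl, 1 mM CaCl2, 1 mM MgCl2, 0.1% ascorbic acid, pH 7.4). 200 µg protein incubated 1 h at 25° with 0.5 nM [3H]raclopride (final), compounds at 6 or 11 concentrations 10^-9–10^-4 M. Nonspecific binding with 50 µM apomorphine. GF/B filtration. IC50 by Litchfield–Wilcoxon, 4–8 determinations per concentration.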

D(1A) dopamine receptor, sequence (P18901 whole entry): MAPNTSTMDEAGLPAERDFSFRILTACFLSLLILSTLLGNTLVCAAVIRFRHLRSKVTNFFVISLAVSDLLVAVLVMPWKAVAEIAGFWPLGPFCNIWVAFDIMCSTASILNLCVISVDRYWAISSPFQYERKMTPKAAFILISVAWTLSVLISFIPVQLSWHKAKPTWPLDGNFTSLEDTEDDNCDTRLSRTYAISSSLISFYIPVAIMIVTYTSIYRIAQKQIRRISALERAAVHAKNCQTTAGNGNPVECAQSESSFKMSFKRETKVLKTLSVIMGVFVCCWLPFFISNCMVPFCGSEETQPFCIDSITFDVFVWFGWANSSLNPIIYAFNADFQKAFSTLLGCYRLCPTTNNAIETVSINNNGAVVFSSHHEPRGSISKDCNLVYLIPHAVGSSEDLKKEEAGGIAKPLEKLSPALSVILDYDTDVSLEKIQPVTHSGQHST

SMILES | IC50 [1] [µM] | Ratio IC50 [2] | IC50 [3] [µM]
COc1ccc(C[C@H]2c3c(cc(OC)c4c3Oc3cc5c(cc3O4)CCN(C)C5=O)CCN2C)cc1-c1cc(C=O)ccc1O | > 100 | > 1.2 | 81.6
COc1ccc(C=O)cc1Oc1ccc(C[C@H]2c3c(cc(OC)c(OC)c3Oc3cc4c(cc3OC)CCN(C)C4=O)CCN2C)cc1 | > 30 | – | > 30
COc1cc2c(cc1O)[C@@H](Cc1ccc(O)c(Oc3ccc(C[C@H]4c5cc(O)c(OC)cc5CCN4C)cc3)c1)N(C)CC2 | 1.04 | 3.5 | 0.3
COc1cc2c(cc1OC)[C@@H](Cc1ccc(Oc3cc(C[C@H]4c5cc(OC)c(OC)cc5CCN4C)ccc3OC)cc1)N(C)CC2 | 5.64 | 3.9 | 1.45
COc1cc2c(cc1OC)[C@@H](Cc1ccc(Oc3cc(C[C@@H]4c5cc(OC)c(OC)cc5CCN4C)ccc3OC)cc1)N(C)CC2 | > 100 | – | > 100
COc1ccc2cc1Oc1ccc(cc1)C[C@H]1c3c(cc(OC)c(OC)c3Oc3cc4c(cc3OC)CCN(C)[C@@H]4C2)CCN1C | 39.1 | 1.4 | 28.4
COc1cc2c3cc1Oc1c(O)c(OC)cc4c1[C@H](Cc1ccc(OC)c(c1)-c1cc(ccc1O)C[C@H]3N(C)CC2)N(C)CC4 | > 100 | 31.4 | 3.18
COc1cc2c3cc1Oc1c(O)c(OC)cc4c1[C@H](Cc1ccc(OC)c(c1)-c1cc(ccc1O)C(=O)[C@H]3N(C)CC2)N(C)CC4 | 11.1 | 4 | 2.76
COc1cc2c3cc1Oc1c(O)c(OC)cc4c1[C@@H](C(=O)c1ccc(O)c(c1)-c1cc(ccc1OC)C[C@H]3N(C)CC2)N(C)CC4 | 90.2 | 5.6 | 16.2
COc1cc2c(cc1O)[C@@H](Cc1ccc(OC)c(Oc3ccc(C[C@H]4c5cc(O)c(OC)cc5CCN4C)cc3)c1)N(C)CC2 | 5.6 | 207 | 0.027
COc1ccc2cc1Oc1ccc(cc1)C[C@H]1c3cc(c(OC)cc3CCN1C)Oc1c(OC)c(OC)cc3c1[C@@H](C2)N(C)CC3 | 33.3 | 49.6 | 0.67
COc1cc2c(cc1OC)[C@@H](Cc1ccc(OC)c(Oc3ccc(C[C@H]4NCCc5cc(OC)c(OC)cc54)cc3)c1)N(C)CC2 | > 100 | – | > 100
COc1ccc2cc1Oc1ccc(cc1)C[C@@H]1c3c(cc(OC)c(O)c3Oc3cc4c(cc3OC)CCN(C)[C@H]4C2)CCN1C (racemic) | 15.4 | 0.2 | 66.4
COc1cc2c(cc1Oc1c(O)c(OC)cc3c1[C@H](Cc1ccc(OC)c(-c4cc(C=O)ccc4O)c1)N(C)CC3)C(=O)N(C)CC2 | > 30 | > 3 | 10
